Measured values taken from ChEMBL document CHEMBL4118208, “Design, synthesis and molecular modeling of new 4-phenylcoumarin derivatives as tubulin polymerization inhibitors targeting MCF-7 breast cancer cells” (Bioorg Med Chem, 2018).
≈ marks a conversion by molar mass, not a printed value.

Columns and labels:
MCF7 [1] = assay: Growth inhibition of human MCF7 cells at 100 ug/ml after 48 hrs by MTT assay relative to control; type: functional; conditions: MCF7, 48 h, read-out: GI
Summary of the method: (§1)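 Preliminary screen at 100 µg/mL against MCF-7 and normal BJ-1 cells. Values are % inhibition, given as the mean of 3 replicate samples with standard deviation.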

MCF7 [2] = assay: Growth inhibition of human MCF7 cells after 48 hrs by MTT assay; type: functional, cell-based; conditions: MCF7, 48 h
[3] = Growth inhibition of human hTERT-BJ1 cells at 100 ug/ml after 48 hrs by MTT assay relative to control; type: cell-based, hTERT-BJ; conditions: read-out: GI; summary of the method: as §1
Tubulin beta-5 chain [4] = molecular target: T1, Tubulin beta-5 chain (Homo sapiens, UniProt P07437); assay: Potency index, ratio of colchicine IC50 to compound IC50 for tubulin beta polymerization in human MCF7 cells; type: cell-based
Tubulin beta-5 chain [5] = molecular target: T1, Tubulin beta-5 chain; assay: Inhibition of tubulin beta polymerization in human MCF7 cells after 18 to 24 hrs by ELISA based spectrophotometric analysis; type: cell-based
MCF7 [6] = assay: Cell cycle arrest in human MCF7 cells assessed as accumulation at G2/M phase at 11.1 ug/ml after 24 hrs by PI staining based flow cytometry relative to control; type: functional
MCF7 [7] = assay: Induction of apoptosis in human MCF7 cells assessed as early apoptotic cells at 11.1 ug/ml after 24 hrs by Annexin V-FITC/PI staining based flow cytometry (reference value: 0.18%); type: functional
Summary of the method: (§2)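 MCF-7 cells treated at 11.1 µg/mL for 24 h, then labelled with annexin V-FITC and propidium iodide. Green (FITC) and red (PI) fluorescence are read by flow cytometry. Early apoptosis is scored as annexin V+/PI−, late as annexin V+/PI+. DMSO serves as negative control.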

MCF7 [8] = assay: Cell cycle arrest in human MCF7 cells assessed as accumulation at S phase at 11.1 ug/ml after 24 hrs by PI staining based flow cytometry (reference value: 30.1%); type: functional
MCF7 [9] = assay: Induction of apoptosis in human MCF7 cells assessed as increase in caspase 7 levels at 11.1 ug/ml after 24 hrs by ELISA relative to control; type: functional
Summary of the method: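 Caspase-7 level is measured in MCF-7 cells after treatment at 11.1 µg/mL for 24 h and reported as concentration. Doxorubicin is used as reference.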

MCF7 [10] = assay: Cell cycle arrest in human MCF7 cells assessed as accumulation at pre-G1 phase at 11.1 ug/ml after 24 hrs by PI staining based flow cytometry relative to control; type: functional
MCF7 [11] = assay: Cell cycle arrest in human MCF7 cells assessed as apoptotic cells at 11.1 ug/ml after 24 hrs by PI staining based flow cytometry (reference value: 0.64%); type: functional
MCF7 [12] = assay: Induction of apoptosis in human MCF7 cells assessed as necrotic cells at 11.1 ug/ml after 24 hrs by Annexin V-FITC/PI staining based flow cytometry (reference value: 0.37%); type: functional; summary of the method: as §2
MCF7 [13] = assay: Induction of apoptosis in human MCF7 cells assessed as viable cells at 11.1 ug/ml after 24 hrs by Annexin V-FITC/PI staining based flow cytometry (reference value: 97.24%); type: functional; conditions: MCF7, 24 h, read-out: Activity; summary of the method: as §2
MCF7 [14] = assay: Cell cycle arrest in human MCF7 cells assessed as accumulation at G1 phase at 11.1 ug/ml after 24 hrs by PI staining based flow cytometry (reference value: 61.31%); type: functional
MCF7 [15] = assay: Cell cycle arrest in human MCF7 cells assessed as accumulation at G2 phase at 11.1 ug/ml after 24 hrs by PI staining based flow cytometry (reference value: 8.59%); type: functional
MCF7 [16] = assay: Induction of apoptosis in human MCF7 cells assessed as late apoptotic cells at 11.1 ug/ml after 24 hrs by Annexin V-FITC/PI staining based flow cytometry (reference value: 0.09%); type: functional; summary of the method: as §2

T1 sequence (P07437 whole entry): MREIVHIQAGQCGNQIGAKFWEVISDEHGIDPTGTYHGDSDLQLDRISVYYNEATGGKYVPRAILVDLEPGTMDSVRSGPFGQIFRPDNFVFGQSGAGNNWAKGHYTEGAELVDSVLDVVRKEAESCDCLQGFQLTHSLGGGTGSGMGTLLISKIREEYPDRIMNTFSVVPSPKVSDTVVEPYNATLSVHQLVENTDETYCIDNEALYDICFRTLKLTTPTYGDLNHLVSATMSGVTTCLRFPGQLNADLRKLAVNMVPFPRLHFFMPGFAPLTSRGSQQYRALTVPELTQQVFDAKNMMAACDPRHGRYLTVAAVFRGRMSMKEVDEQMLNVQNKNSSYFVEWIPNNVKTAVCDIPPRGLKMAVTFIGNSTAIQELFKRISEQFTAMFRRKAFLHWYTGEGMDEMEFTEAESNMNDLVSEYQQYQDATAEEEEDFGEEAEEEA

Row | IC50 (MCF7 [2]) [µg/mL] | Structure (SMILES) | inhibition of growth at 100 µg/mL (MCF7 [1]) [%] | other results
1 | 38.1 (≈ 88 µM) | O=C(COc1ccc2c(-c3ccccc3)cc(=O)oc2c1)N/N=C/c1ccc(Cl)cc1 | 76.5 | –
2 | 4.3 (≈ 8.8 µM) | COc1cc(/C=N/NC(=O)COc2ccc3c(-c4ccccc4)cc(=O)oc3c2)cc(OC)c1OC | 90.7 | –
3 | 37 (≈ 76.5 µM) | CCOC(=O)C(C)S/C(=N/NC(=O)COc1ccc2c(-c3ccccc3)cc(=O)oc2c1)NC (configuration not stated) | > 70 | –
4 | 25.2 (≈ 81.2 µM) | NNC(=O)COc1ccc2c(-c3ccccc3)cc(=O)oc2c1 | > 70 | –
5 | 16.7 (≈ 32.9 µM) | O=C(COc1ccc2c(-c3ccccc3)cc(=O)oc2c1)NN1C(=O)CSC1c1ccc(Cl)cc1 (configuration not stated) | > 70 | inhibition at 48 h, 100 ug/ml [3]: 26.9%; Ratio IC50 (Tubulin beta-5 chain [4]): 2.4; IC50 (Tubulin beta-5 chain [5]): 2.89 µM
6 | 42 (≈ 76.2 µM) | O=C(COc1ccc2c(-c3ccccc3)cc(=O)oc2c1)NN1C(=O)CSC1c1ccc(Br)cc1 (configuration not stated) | > 70 | –
7 | 41.9 (≈ 79.7 µM) | CCN/C(=N\NC(=O)COc1ccc2c(-c3ccccc3)cc(=O)oc2c1)SC(C(C)=O)C(=O)OCC (configuration not stated) | > 70 | –
8 | 30.6 (≈ 59.8 µM) | CCOC(=O)C(S/C(=N/NC(=O)COc1ccc2c(-c3ccccc3)cc(=O)oc2c1)NC)C(C)=O (configuration not stated) | > 70 | –
9 | – | CCN/C(=N\NC(=O)COc1ccc2c(-c3ccccc3)cc(=O)oc2c1)SC(C)C(=O)OCC (configuration not stated) | 67.1 | –
10 | 21.2 (≈ 37.7 µM) | COc1cc(C2SCC(=O)N2NC(=O)COc2ccc3c(-c4ccccc4)cc(=O)oc3c2)cc(OC)c1OC (configuration not stated) | 86.4 | inhibition at 48 h, 100 ug/ml [3]: 16.8%; IC50 (Tubulin beta-5 chain [5]): 6.13 µM
11 | 42 (≈ 90.6 µM) | CC(=O)c1s/c(=N\NC(=O)COc2ccc3c(-c4ccccc4)cc(=O)oc3c2)n(C)c1C | > 70 | –
12 | – | O=C(COc1ccc2c(-c3ccccc3)cc(=O)oc2c1)N/N=C/c1ccc(F)cc1 | 65.5 | –
13 | 9.3 (≈ 19.2 µM) | Cn1c(-c2ccccc2)cs/c1=N\NC(=O)COc1ccc2c(-c3ccccc3)cc(=O)oc2c1 | > 70 | –
14 | – | COc1ccc(/C=N/NC(=O)COc2ccc3c(-c4ccccc4)cc(=O)oc3c2)cc1 | 46.3 | –
15 | – | COc1ccc(/C=N/NC(=O)COc2ccc3c(-c4ccccc4)cc(=O)oc3c2)cc1OC | 48.9 | –
16 | 36.9 (≈ 87.5 µM) | Cc1cs/c(=N\NC(=O)COc2ccc3c(-c4ccccc4)cc(=O)oc3c2)n1C | > 70 | –
17 | – | COc1ccc(C2SCC(=O)N2NC(=O)COc2ccc3c(-c4ccccc4)cc(=O)oc3c2)cc1OC (configuration not stated) | 63.3 | –
18 | 78 (≈ 179 µM) | CCn1c(C)cs/c1=N\NC(=O)COc1ccc2c(-c3ccccc3)cc(=O)oc2c1 | > 70 | –
19 | 11.1 (≈ 22.6 µM) | O=C(COc1ccc2c(-c3ccccc3)cc(=O)oc2c1)NN1C(=O)CSC1c1ccc(F)cc1 (configuration not stated) | > 70 | fold change (FC) (MCF7 [6]): 5; Activity (MCF7 [7]): 5.49%; inhibition at 48 h, 100 ug/ml [3]: 13.2%; Activity (MCF7 [8]): 18.05%; fold change (FC) (MCF7 [9]): 3.237; fold change (FC) (MCF7 [10]): 28.6; Activity (MCF7 [11]): 18.31%; Activity (MCF7 [12]): 2.19%; viability at 11.1 µg/mL (MCF7 [13]): 79.8%; Activity (MCF7 [14]): 38.36%; Activity (MCF7 [15]): 43.59%; IC50 (Tubulin beta-5 chain [5]): 9.37 µM; Activity (MCF7 [16]): 10.63%
20 | – | O=C(COc1ccc2c(-c3ccccc3)cc(=O)oc2c1)N/N=C/c1ccc(Br)cc1 | 67.8 | –
21 | 10.6 (≈ 21.3 µM) | CCn1c(-c2ccccc2)cs/c1=N\NC(=O)COc1ccc2c(-c3ccccc3)cc(=O)oc2c1 | > 70 | –
22 | – | COc1ccc(C2SCC(=O)N2NC(=O)COc2ccc3c(-c4ccccc4)cc(=O)oc3c2)cc1 (configuration not stated) | 64.4 | –
23 | 28 (≈ 58.6 µM) | CCn1c(C)c(C(C)=O)s/c1=N\NC(=O)COc1ccc2c(-c3ccccc3)cc(=O)oc2c1 | > 70 | –
